Data: the RNAGym collection of RNA variant scans (doi:10.1126/science.aae0568)
Fewer inactive variants are shown than the library holds.

B1: tRNA (parent)
chain: GUUCCGUUGGCGUAAUGGUAACGCGUCUCCCUCCUAAGGAGAAGACUGCGGGUUCGAGUCCCGUACGGAACG

Variants of: B1
Assay: yeast fitness relative to wild type (ratio to wild type); higher = fitter; tRNA-Arg(CCU), competitive growth, 37 C, YPD
Procedure, shortened: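 For this measurement, the tRNA-Arg(CCU) gene was varied by chemical synthesis at a 3% per-site mutation rate across 69 sites, and each variant was placed at the native genomic locus in Saccharomyces cerevisiae. The pooled strains went through a 24-hour competition in YPD at 37°C in six parallel replicates, with amplicons from start and end populations read by 100-nucleotide paired-end sequencing. Darwinian fitness relative to wild type followed from the change in each genotype's frequency. Genotypes needed ≥ 100 starting reads, and estimates < 0.5 were set to 0.5.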

Variant	yeast fitness
A15G C31A A65G	≤ 0.5
A15G U28C U35A G38A C46G	0.552
A15G C34U G41C C49U	≤ 0.5
A15G C24G U26A	0.656
A15G C22G U35C A43U	0.556
A15G G41A A43U G50C	≤ 0.5
A15G U26A	1.04
A15G C49G	0.782
A15G C27A	0.786
A15U C27G C62A C66A	≤ 0.5
A15G U26G C55U A69U A70C	≤ 0.5
A15U A36G C55G	0.565
A15G U16A A20G A42G	0.577
A15G U54G C55U	0.561
A15U C27A A65C G67A A69C	≤ 0.5
A15U C62A	0.624
A15G G56A	0.971
A15G G41C A43C G67A	0.535
A15U A20U A45C A57G	≤ 0.5
A15G C29U C34A A42U	≤ 0.5
A15U C34A	0.707
A15U C34G	≤ 0.5
A15G G23C G38C G52C G58A	0.507
A15U A43G G56C C60U	≤ 0.5

Variant	yeast fitness
A15G U19C A37U C49U G51A U64A	≤ 0.5
A15U C22U A70C	≤ 0.5
A15U C24U A37G	≤ 0.5
A15G C30A C62A	≤ 0.5
A15G C24U C34U C61U	≤ 0.5
A15U C24U A43C	0.573
A15G G44A G50C C60U A70G	≤ 0.5
A15G U26G G41A G56A	≤ 0.5
A15G C22U	0.871
A15G C66A	0.657
A15G C66U	0.887
A15G C34U A36G	0.563
A15G G50A	0.929
A15U C46A U59C	≤ 0.5
A15G U64C A69C	0.775
A15U A37G C66G	≤ 0.5
A15G C30G A43U C62A	0.611
A15U A20G U35C G48U C55G	≤ 0.5
A15U C27U G44C G58C G63C	≤ 0.5
A15G C61A C62G G68A	≤ 0.5
A15G U54G C55U A65G	≤ 0.5
A15G C29U C34G A40C	0.694
A15G G18A	0.793
A15G G18U	0.75

Variant	yeast fitness
A15G C33U A45U C62A	≤ 0.5
A15U C22U G39C	≤ 0.5
A15G U19C G51C C55U	0.582
A15U C49G G68C	≤ 0.5
A15G G52A G67U	≤ 0.5
A15G C29A U64C	≤ 0.5
A15U C46G C61A	0.51
A15U C22U A57C	≤ 0.5
A15G C46A	0.884
A15G C46U	0.987
A15G C33G	0.732
A15G U19A U28A C55A A65U	≤ 0.5
A15G C24G U26A G52A G67A G68C	0.561
A15G U26G A57G	0.611
A15G C27U G58C	0.717
A15G C24G C29U	≤ 0.5
A15G U19C C29U A37G	≤ 0.5
A15U A40G	0.598
A15U A40C	0.723
A15U A42G C46G C61A	≤ 0.5
A15G U19G A40G	0.582
A15G U19G	0.985
A15G U19C	0.985
A15G C30G C55A	≤ 0.5

Variant	yeast fitness
A15U C66U	0.738
A15U C66A	0.649
A15U	0.885
A15U A20G C46G C61A	≤ 0.5
A15U A36C	≤ 0.5
A15U A36U	≤ 0.5
A15G G38A A40C G50A U54A	≤ 0.5
A15G U32A G38A C49U	≤ 0.5
A15G C30G C49G A65U	≤ 0.5
A15G G67A	0.868
A15G G67C	0.706
A15G G67U	0.662
A15G G23C C30A A42C G51C	0.537
A15U C34G G51A C66U	0.584
A15U A20G C27U G48C A70U	≤ 0.5
A15G C49U C60G	≤ 0.5
A15U C31U A36G	0.568
A15G G23C C30A A42C G44A G51C	≤ 0.5
A15G C31A A70U	0.639
A15G U54A G63C	0.631
A15G U19C A37U C49U G51A C60A	≤ 0.5
A15U A65G C66A G67C	≤ 0.5
A15G U32C A37G C55A	≤ 0.5
A15G G17C C61A	≤ 0.5

Variant	yeast fitness
A15G G17A C33U G39C C55A G67C	0.66
A15G G58A G63A G68C	≤ 0.5
A15G G25A U32G A40G C60G	0.501
A15G C27A A43G	≤ 0.5
A15U G17C A45U C49G A70U	0.528
A15U A21C C24G C29U A42C U59G G67C	≤ 0.5
A15U A21C C24G C29U A42C U59G G67U	≤ 0.5
A15U G17A C29G	≤ 0.5
A15G G18A C49A	≤ 0.5
A15G U47C	0.896
A15G U47G	0.782
A15G U47A	0.916
A15U A20G A43C	0.593
A15G G25C C55U	0.562
A15G C22G A36U A40G U59A	≤ 0.5
A15G C27A C60G	≤ 0.5
A15U C24U U64C	≤ 0.5
A15U A42C A43C	0.561
A15G U19A U28A	≤ 0.5
A15G G17A A21C	≤ 0.5
A15U C27U A65U	0.725
A15U C29A	0.568
A15G G23C A43G	0.54
A15U A43C	0.825

Variant	yeast fitness
A15U C22G C31U U32C A57C U64A G68A	≤ 0.5
A15G C27G A70U	0.543
A15U A36U G41A	≤ 0.5
A15G C24G U26A G52A	0.589
A15G U28C A37C A70U	≤ 0.5
A15G C60U	0.786
A15G C30U C31A A36C	≤ 0.5
A15G G25A U28C U35A G38A C46G C62U	0.527
A15G C55A	0.727
A15U A45C	0.803
A15U C24G G38A	0.551
A15U C29G C31G	≤ 0.5
A15G G50A U54A A57C	0.583
A15G U28G U53A G56A	≤ 0.5
A15U A21C C24G C29U A42C C55A	≤ 0.5
A15G C34U A40U U54C	≤ 0.5
A15G C30A A65C	0.609
A15G C24G G52A C66G G67A	≤ 0.5
A15G G18A C46U	0.645
A15G C24U C29U C30G U35G A43U	≤ 0.5
A15U G17A C34G C46A	0.569
A15U C22G C62U	≤ 0.5
A15G C31A G41C G56A G58C	≤ 0.5
A15U C29A A43C G50C	≤ 0.5

Variant	yeast fitness
A15G C27A A36G A43G A65G	0.571
A15U A21C C24G C62G	≤ 0.5
A15U A43U C55U C60A	0.69
A15G G17A C49U	0.687
A15U C22A G23A C24A	≤ 0.5
A15G C49G C62G	≤ 0.5
A15G C24A G52A	≤ 0.5
A15G U54C C66A	≤ 0.5
A15G C29U A43C A69U	0.536
A15G U28C C30U U59A A70C	≤ 0.5
A15G G25C G48A	0.637
A15U A40U G68C	0.627
A15U C33G C62G C66U	≤ 0.5
A15G C34G	0.636
A15G C49G C66G G67C	≤ 0.5
A15U C24G A42C U64C	≤ 0.5
A15U C24G A42C C62U	≤ 0.5
A15G G23C C30A A42C G51C C61A G67A	≤ 0.5
A15U C30G	≤ 0.5
A15G C55G G56U G68C	≤ 0.5
A15U C24G A42C C55U G68U	≤ 0.5
A15G C31U C60A	0.584
A15G U54A A70U	0.564
